According to ChEMBL document CHEMBL1124060, “2-Ethynylbenzenealkanamines. A new class of calcium entry blockers” (1988):

Legend:
Type in all cases: functional
[1] = organism: Cavia porcellus; assay: Concentration needed to elicit a 75% increase beyond control in coronary flow in ''Langendorff'', guinea pig heart (in vitro)
Procedure, shortened: (§1)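 Isolated Langendorff-perfused guinea pig hearts infused with a range of drug concentrations; force (g), rate (beats/min) and coronary flow (mL/min) recorded. A linear regression of percent-control flow gives C175, the micromolar concentration raising flow to 175% of control, reported only if within the tested range. Raw data analysed by paired t tests.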

[2] = organism: Cavia porcellus; assay: Concentration needed to achieve a 75% increase in coronary blood flow in 'Langendorff', guinea pig heart (in vitro negative inotropic activity); procedure, shortened: as §1
[3] = organism: Cavia porcellus; assay: Concentration needed to achieve a 75% increase in coronary blood flow in 'Langendorff', guinea pig heart (in vitro Negative inotropic potency); procedure, shortened: as §1
[4] = tested on: Rattus norvegicus; assay: Ability to lower blood pressure in the spontaneously hypertensive rat (SHR) at 3 mg/kg (p.o.); conditions: route oral
Procedure, shortened: (§2)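 Spontaneously hypertensive rats dosed orally at the stated dose; read-out is the maximum fall in blood pressure (mmHg), with significance shown as P.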

[5] = tested on: Rattus norvegicus; assay: Ability to lower blood pressure in the spontaneously hypertensive rat (SHR) at 10 mg/kg (p.o.); conditions: route oral; procedure, shortened: as §2
[6] = tested on: Rattus norvegicus; assay: Ability to lower blood pressure in the spontaneously hypertensive rat (SHR) at 30 mg/kg (p.o.); conditions: route oral
Procedure, shortened: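 Spontaneously hypertensive rats were given a single oral dose of the compound. The read-out was the maximum fall in blood pressure, in mmHg, after that dose. A P value for significance was reported with each value.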

[7] = organism: Oryctolagus cuniculus; assay: In vitro inhibition of development of isometric tension, in response to KCl (60 uM) in rabbit aorta
Procedure, shortened: (§3)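 Test compounds at 10 μM; tension and calcium influx each expressed as % change from control, measured against KCl ([…]) or NE (10 μM) stimulus.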

[8] = organism: Oryctolagus cuniculus; assay: In vitro inhibition of development of isometric tension, in response to norepinephrine (NE, 10 uM) in rabbit aorta; procedure, shortened: as §3
[9] = organism: Oryctolagus cuniculus; assay: Inhibition of [Ca2+] influx in response to a stimulus of KCL ([…]); procedure, shortened: as §3
[10] = organism: Oryctolagus cuniculus; assay: Inhibition of [Ca2+] influx in response to a stimulus of norepinephrine (NE, 10 uM); procedure, shortened: as §3

COc1cccc(CCN(C)C(C)Cc2cc(OC)ccc2C#Cc2ccccc2)c1 (configuration not stated)
C175 [1]: 0.0035 µM | Contractile force, % of control [2]: 95% | P (Ei) [3]: 0.21 | Max fall in blood pressure [4]: 67 mmHg

COc1ccc(C#Cc2ccc(C#N)cc2)c(CC(C)N(C)CCc2ccc(OC)c(OC)c2)c1 (configuration not stated)
C175 [1]: 0.45 µM | Contractile force, % of control [2]: 75% | P (Ei) [3]: <0.05 | Max fall in blood pressure [5]: 27 mmHg

COc1ccc(C#CCCc2ccccc2)c(CCCN(C)CCc2ccc(OC)c(OC)c2)c1
C175 [1]: 1.25 µM | Contractile force, % of control [2]: 100% | P (Ei) [3]: >0.5 | Max fall in blood pressure [5]: 12 mmHg

CCC#Cc1ccc(OC)cc1CCCN(C)CCc1ccc(OC)c(OC)c1
C175 [1]: 1 µM | Contractile force, % of control [2]: 80% | P (Ei) [3]: <0.05 | Max fall in blood pressure [5]: 24 mmHg

COc1ccc(C#Cc2ccccc2)c(CC(C)N(C)CCCCc2ccccc2)c1 (configuration not stated)
C175 [1]: 2.75 µM | Contractile force, % of control [2]: 90% | P (Ei) [3]: >0.05 | Max fall in blood pressure [6]: 74 mmHg

COc1ccc(C#Cc2ccc(C(F)(F)F)cc2)c(CC(C)N(C)CCc2ccc(OC)c(OC)c2)c1 (configuration not stated)
C175 [1]: 2 µM | Contractile force, % of control [2]: 90% | P (Ei) [3]: >0.5 | Max fall in blood pressure [6]: 49 mmHg

COc1ccc(C#Cc2ccccc2)c(CC(C)NCCc2ccc(Cl)cc2)c1 (configuration not stated)
C175 [1]: >3 µM | Contractile force, % of control [2]: >25% | P (Ei) [3]: <0.05 | Max fall in blood pressure [5]: 39 mmHg

COc1ccc(C#Cc2ccccc2)c(CC(C)NCCc2cccc(Cl)c2Cl)c1 (configuration not stated)
C175 [1]: 0.0048 µM | Contractile force, % of control [2]: 83% | P (Ei) [3]: 0.031 | Max fall in blood pressure [4]: 45 mmHg

COc1ccc(CCN(C)C(C)Cc2ccccc2C#Cc2ccccc2)cc1OC (configuration not stated)
C175 [1]: 0.2 µM | Contractile force, % of control [2]: 90% | P (Ei) [3]: >0.05 | Max fall in blood pressure [5]: 13 mmHg

CCCCCCN(C)C(C)Cc1cc(OC)ccc1C#Cc1ccccc1 (configuration not stated)
C175 [1]: >3 µM | Max fall in blood pressure [5]: 48 mmHg

COc1ccc(C#Cc2ccc(SC)cc2)c(CC(C)N(C)CCc2ccc(OC)c(OC)c2)c1 (configuration not stated)
C175 [1]: 0.55 µM | Contractile force, % of control [2]: 80% | P (Ei) [3]: 0.5 | Max fall in blood pressure [6]: 45 mmHg

COc1ccc(C#Cc2ccc(C(C)C)cc2)c(CC(C)N(C)CCc2ccc(OC)c(OC)c2)c1 (configuration not stated)
C175 [1]: 4.04 µM | Contractile force, % of control [2]: 34% | P (Ei) [3]: <0.001 | Max fall in blood pressure [4]: 13 mmHg

COc1ccc(C#Cc2ccccc2)c(CC(C)N(C)CCc2ccccc2)c1 (configuration not stated)
C175 [1]: 0.5 µM | Contractile force, % of control [2]: 115% | P (Ei) [3]: >0.5 | Max fall in blood pressure [5]: 43 mmHg

COc1ccc(C#Cc2ccc(Cl)cc2)c(CC(C)N(C)CCc2ccc(OC)c(OC)c2)c1 (configuration not stated)
C175 [1]: 0.3 µM | Contractile force, % of control [2]: 85% | P (Ei) [3]: >0.5 | Max fall in blood pressure [6]: 46 mmHg

COc1ccc(C#Cc2ccccc2)c(CC(C)NCCc2ccc([N+](=O)[O-])cc2)c1 (configuration not stated)
C175 [1]: >3 µM | Contractile force, % of control [2]: >66% | P (Ei) [3]: <0.05 Ei | Max fall in blood pressure [6]: 66 mmHg

COc1ccc(C#Cc2ccccc2)c(CC(C)N(C)Cc2ccc(OC)c(OC)c2)c1 (configuration not stated)
C175 [1]: 3 µM | Contractile force, % of control [2]: 50% | P (Ei) [3]: <0.05 | Max fall in blood pressure [5]: 20 mmHg

COc1cccc(CC(C)NCCc2ccc(OC)c(OC)c2)c1 (configuration not stated)
C175 [1]: >10 µM | Max fall in blood pressure [6]: 18 mmHg

COc1ccc(C#Cc2ccccc2)c(CCCN(C)C)c1
C175 [1]: 0.3 µM | Contractile force, % of control [2]: 110% | P (Ei) [3]: >0.5 | Max fall in blood pressure [6]: 22 mmHg

COc1ccc(C#Cc2ccccc2)c(CC(C)N(C)CCc2cccc(Cl)c2)c1 (configuration not stated)
C175 [1]: 0.005 µM | Contractile force, % of control [2]: 95% | P (Ei) [3]: 0.53 | Max fall in blood pressure [4]: 64 mmHg

COc1ccc(CCN(C)C(C)CCc2cc(F)ccc2C#Cc2ccccc2)cc1OC (configuration not stated)
C175 [1]: 0.34 µM | Contractile force, % of control [2]: 85% | P (Ei) [3]: 0.45 | Max fall in blood pressure [6]: 50 mmHg

COc1ccc(C#Cc2ccccc2)c(CC(C)NCCc2cccc3ccccc23)c1 (configuration not stated)
C175 [1]: 0.083 µM | Contractile force, % of control [2]: 77% | P (Ei) [3]: 0.003 | Max fall in blood pressure [6]: 48 mmHg

COc1cccc(CCNC(C)Cc2cc(OC)ccc2C#Cc2ccccc2)c1 (configuration not stated)
C175 [1]: 0.004 µM | Contractile force, % of control [2]: 115% | P (Ei) [3]: 0.019 | Max fall in blood pressure [5]: 56 mmHg

COc1cc(CCN(C)C(C)Cc2cc(OC)ccc2C#Cc2ccccc2)cc(OC)c1 (configuration not stated)
C175 [1]: 0.0025 µM | Contractile force, % of control [2]: 100% | P (Ei) [3]: 0.5 | Change [7]: -68% | Change [8]: -22% | Change [9]: -41% | Change [10]: -10% | Max fall in blood pressure [4]: 66 mmHg

COc1ccc(C#Cc2ccc(F)cc2)c(CC(C)N(C)CCc2ccc(OC)c(OC)c2)c1 (configuration not stated)
C175 [1]: 0.0013 µM | Contractile force, % of control [2]: 78% | P (Ei) [3]: 0.003 | Max fall in blood pressure [4]: 43 mmHg

CCCCN(CCc1ccc(OC)c(OC)c1)C(C)Cc1cc(OC)ccc1C#Cc1ccccc1 (configuration not stated)
C175 [1]: >3 µM | Max fall in blood pressure [6]: 49 mmHg

COc1ccc(C#Cc2ccccc2)c(CC(C)N(C)CCCc2ccccc2)c1 (configuration not stated)
C175 [1]: 2.5 µM | Contractile force, % of control [2]: 95% | P (Ei) [3]: >0.5 | Max fall in blood pressure [6]: 52 mmHg

COc1ccc(C#Cc2ccccc2)c(CC(C)N(C)CCc2cccc3ccccc23)c1 (configuration not stated)
C175 [1]: 0.19 µM | Contractile force, % of control [2]: 61% | P (Ei) [3]: 0.005

COc1cc(CCN(C)C(C)CCc2cc(OC)ccc2C#Cc2ccccc2)cc(OC)c1 (configuration not stated)
C175 [1]: 0.095 µM | Contractile force, % of control [2]: 105% | P (Ei) [3]: 0.15 | Max fall in blood pressure [6]: 42 mmHg

COc1ccc(C#Cc2ccc(N(C)C)cc2)c(CC(C)N(C)CCc2ccc(OC)c(OC)c2)c1 (configuration not stated)
C175 [1]: 0.035 µM | Contractile force, % of control [2]: 115% | P (Ei) [3]: 0.009 | Max fall in blood pressure [4]: 69 mmHg

COc1ccc(C#Cc2ccccc2)c(CC(C)NCCc2cccc(Cl)c2)c1 (configuration not stated)
C175 [1]: 0.03 µM | Contractile force, % of control [2]: 85% | P (Ei) [3]: 0.007 | Max fall in blood pressure [4]: 52 mmHg

COc1ccc(C#Cc2ccccc2)c(CC(C)N(C)CCc2cccc(Cl)c2Cl)c1 (configuration not stated)
C175 [1]: 0.015 µM | Contractile force, % of control [2]: 58% | P (Ei) [3]: 0.007 | Max fall in blood pressure [4]: 111 mmHg

COc1ccc(C#Cc2ccccc2)c(CCC(C)N(C)CCc2ccc(OC)c(OC)c2)c1 (configuration not stated)
C175 [1]: 0.025 µM | Contractile force, % of control [2]: 135% | P (Ei) [3]: 0.055 | Change [7]: -71% | Change [8]: -47% | Change [9]: -42% | Change [10]: -34% | Max fall in blood pressure [6]: 40 mmHg

COc1ccc(C#Cc2ccccc2)c(CC(C)NCCc2ccc(Cl)c(Cl)c2)c1 (configuration not stated)
C175 [1]: 0.006 µM | Contractile force, % of control [2]: 115% | P (Ei) [3]: 0.205 | Change [7]: -20% | Change [8]: -5% | Change [9]: -21% | Change [10]: -23% | Max fall in blood pressure [4]: 43 mmHg

COc1ccc(C#Cc2ccccc2)c(CC(C)NCCc2ccc(OC)c(OC)c2)c1 (configuration not stated)
C175 [1]: 0.027 µM | Contractile force, % of control [2]: 95% | P (Ei) [3]: >0.5 | Change [7]: -68% | Change [8]: -45% | Change [9]: -46% | Change [10]: -27% | Max fall in blood pressure [4]: 37 mmHg

COc1ccc(C#Cc2ccccc2)c(CCC(C)NCCc2ccc(OC)c(OC)c2)c1 (configuration not stated)
C175 [1]: 0.07 µM | Contractile force, % of control [2]: 123% | P (Ei) [3]: 0.001 | Max fall in blood pressure [6]: 20 mmHg

COc1cc(CCNC(C)CCc2cc(OC)ccc2C#Cc2ccccc2)cc(OC)c1 (configuration not stated)
C175 [1]: 2.1 µM | Contractile force, % of control [2]: 87% | P (Ei) [3]: 0.045 | Max fall in blood pressure [6]: 34 mmHg

COc1ccc(C#Cc2ccccc2)c(CCN(C)C)c1
C175 [1]: 3 µM | Control [2]: 90% | P (Ei) [3]: >0.05 | Max fall in blood pressure [6]: 18 mmHg

COc1ccc([C@@H]2Sc3ccccc3N(CCN(C)C)C(=O)[C@@H]2OC(C)=O)cc1 [DILTIAZEM]
C175 [1]: 0.18 µM | Contractile force, % of control [2]: 90% | P (Ei) [3]: >0.05 | Change [7]: -84% | Change [8]: -8% | Change [9]: -18% | Change [10]: -37% | Max fall in blood pressure [6]: 48 mmHg

COC(=O)C1=C(C)NC(C)=C(C(=O)OC)C1c1ccccc1[N+](=O)[O-] [NIFEDIPINE]
C175 [1]: 0.013 µM | Contractile force, % of control [2]: 85% | P (Ei) [3]: 0.014 | Max fall in blood pressure [5]: 52 mmHg

COc1ccc(CCN(C)CCCC(C#N)(c2ccc(OC)c(OC)c2)C(C)C)cc1OC (configuration not stated) [VERAPAMIL]
C175 [1]: 0.1 µM | Contractile force, % of control [2]: 35% | P (Ei) [3]: <0.001 | Change [7]: -89% | Change [8]: -18% | Change [9]: -30% | Change [10]: -22% | Max fall in blood pressure [6]: 67 mmHg
